Data published in ChEMBL document CHEMBL1157852, “Modulation of doxorubicin activity in cancer cells by conjugation with fatty acyl and terpenyl hydrazones” (Eur J Med Chem, 2010).
pIC50: −log10 of the molar value. Activity calls are given as the source filed them. The calls are words filed in the database; no cut-off is given here.

How the values were obtained:
HL-60 [1] = experiment: Cytotoxicity against human HL60 cells after 72 hrs by MTT assay; assay type: functional, cell-based; conditions: HL-60, 72 h
How it was run: (§1)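 MTT assay. Cells seeded and cultured 24 h, then exposed to compound for 24, 48 or 72 h. MTT added to a final 0.05% (HL-60, 518A2) or 0.1% (KB-V1, MCF-7) for 2 h. Formazan dissolved in 10% SDS/DMSO with 0.6% acetic acid; absorbance read at 570 nm against 630 nm background. Viability taken relative to untreated controls (100%). IC50 from concentration-response curves, mean ± SD of four independent experiments.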

[2] = Cytotoxicity against human 518A2 cells after 48 hrs by MTT assay; assay type: functional, cell-based; conditions: 518A2, 48 h; how it was run: as §1
518A2 [3] = experiment: Induction of apoptosis in human 518A2 cells assessed as increase of caspase 8 activity at 5 uM measured up to 12 hrs by luminometric assay; assay type: functional, cell-based
How it was run: (§2)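 HL-60 and 518A2 cells treated with 5 µM compound and sampled at intervals from 1 to 24 h. Lysed in 50 mM Tris-HCl pH 7.4, 150 mM NaCl, 1% Triton X-100 with protease inhibitors for 15 min at 4 °C, spun at 800 g. Protein measured by Bradford. Caspase-3/7, -8 and -9 activities read with luminogenic peptide substrates; reported as relative luminescence.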

MCF7 = experiment: Cytotoxicity against human doxorubicin-resistant MCF7 cells by MTT assay; assay type: functional
518A2 [4] = experiment: Induction of apoptosis in human 518A2 cells assessed as increase of caspase 3 activity at 5 uM measured up to 12 hrs by luminometric assay; assay type: functional, cell-based; how it was run: as §2
[5] = Cytotoxicity against human doxorubicin-resistant KBV1 cells by MTT assay; assay type: functional, KB-V1
[6] = Cytotoxicity against human 518A2 cells assessed as increase in ROS production at 5 uM after 72 hrs by NBT reduction assay relative to control; assay type: functional
How it was run: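 NBT assay. HL-60 cells (0.5×10⁶/mL) or trypsinised 518A2 cells (5×10⁴/mL) pre-incubated 24 h at 37 °C, then given compound at a final 5 µM for 24 or 72 h. Medium removed; cells incubated with 0.1% NBT for 1 h (HL-60) or 4 h (518A2). Diformazan dissolved in 2 M KOH/DMSO; A630 read against 405 nm. Given as % of untreated controls; double quadruplicates.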

HL-60 [7] = experiment: Cytotoxicity against human HL60 cells after 48 hrs by MTT assay; assay type: functional, cell-based; conditions: HL-60, 48 h; how it was run: as §1
[8] = Ratio of compound IC50 to doxorubicin IC50 for human doxorubicin-resistant KBV1 cells; assay type: functional
518A2 [9] = experiment: Induction of apoptosis in human 518A2 cells assessed as appearance of intact mitochondria in cytosol at 5 uM after 6 hrs using JC1 dye relative to control; assay type: functional
How it was run: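 Mitochondrial membrane potential measured with JC-1. Cells exposed to 5 µM compound for 6 or 18 h, pelleted at 400 g, stained with 0.2× JC-1 at 37 °C for 15 min (HL-60) or 35 min (518A2), washed and resuspended in PBS. Red fluorescence (ex 585/em 590 nm) and green (ex 510/em 527 nm) read; red/green ratio relative to untreated controls (100%). Mean ± SD, four independent experiments.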

[10] = Cytotoxicity against human vinblastine-resistant KBV1 cells after 72 hrs by MTT assay in presence of 24 mM ABC transporter inhibitor verapamil hydrochloride; assay type: functional, cell-based; conditions: KB-V1, 72 h, in the assay text read “24 uM” for “24 mM”
How it was run: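 MTT viability assay on P-gp-overexpressing KB-V1/Vbl cells with 24 µM verapamil hydrochloride added before the compound; 72 h exposure. Formazan read at 570/630 nm relative to untreated controls. IC50 from concentration-response curves, mean ± SD of four independent experiments.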

## COc1cccc2c1C(=O)c1c(O)c3c(c(O)c1C2=O)C[C@@](O)(/C(CO)=N/NC(=O)CCCCCCCCCCC(=O)O[C@@H]1C[C@H](C)CC[C@H]1C(C)C)C[C@@H]3O[C@H]1C[C@H](N)[C@H](O)[C@H](C)O1.Cl
HL-60 [1]
  pIC50: 6.96
[2]
  pIC50: 6.80
518A2 [3]
  Activity: inactive
MCF7
  Activity: 55 nM
518A2 [4]
  Activity: inactive
[5]
  Activity: 200 nM
[6]
  Activity: 38.3%
HL-60 [7]
  pIC50: 6.60
[8]
  Ratio IC50: 1.6
518A2 [9]
  Activity: 108%
[10]
  pIC50: 6.17
